Test results from ChEMBL document CHEMBL4689842, “EUbOPEN Chemogenomics Library wave 1” (2021).

Tested on: Fibroblast
Assay: Multiplex assay against human fibroblast
Assay type: toxicity, cell-based
Procedure, shortened: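 Imaging took place on a CQ1 microscope at 37°C and 5% CO2 once compound had been added to live cells stained at seeding with Hoechst33342, BioTracker Green Microtubule Cytoskeleton Dye, MitoTracker Red and Annexin V Alexa Fluor 680. CellPathfinder machine-learning gating classed cells as Hoechst high-intensity objects or normal cells, classed normal cells as having healthy, pyknosed or fragmented nuclei, and classed pyknosed cells as mitotic or apoptotic. Tubulin, mitochondrial-mass and membrane-permeability phenotypes are per cents of the healthy-nucleus cells.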

[1] = 12 h, 1 µM, compound concentration 1 uM, replicate 1
[2] = 12 h, 1 µM, compound concentration 1 uM, replicate 2
[3] = 12 h, 10 µM, compound concentration 10 uM, replicate 1
[4] = 12 h, 10 µM, compound concentration 10 uM, replicate 2
[5] = 24 h, 1 µM, compound concentration 1 uM, replicate 1
[6] = 24 h, 1 µM, compound concentration 1 uM, replicate 2
[7] = 24 h, 10 µM, compound concentration 10 uM, replicate 1
[8] = 24 h, 10 µM, compound concentration 10 uM, replicate 2
[9] = 48 h, 1 µM, compound concentration 1 uM, replicate 1
[10] = 48 h, 1 µM, compound concentration 1 uM, replicate 2
[11] = 48 h, 10 µM, compound concentration 10 uM, replicate 1
[12] = 48 h, 10 µM, compound concentration 10 uM, replicate 2

## CN1C2CCC1CC(OC(c1ccc(F)cc1)c1ccc(F)cc1)C2.Cl (centres undefined)
[1]
  Population Apoptotic (%): 53%
  Population Fragmented Nuclei (%): 26%
  Population Healthy Nuclei (%): 45%
  Population Hoechst High Intensity Objects (%): 12%
  Population Membrane Permeable-Phenotype (%): 21%
  Population Mitochondria Different-Phenotype (%): 11%
  Population Mitotic Cells (%): 46%
  Population Normal (%): 87%
  Population Pyknosed Nuclei (%): 27%
  Population Tubulin-Different-Phenotype (%): 52%
  Total Cell Count: 106
[2]
  Population Apoptotic (%): 100%
  Population Fragmented Nuclei (%): 5%
  Population Healthy Nuclei (%): 92%
  Population Hoechst High Intensity Objects (%): 2%
  Population Membrane Permeable-Phenotype (%): 3%
  Population Mitochondria Different-Phenotype (%): 4%
  Population Mitotic Cells (%): 0%
  Population Normal (%): 97%
  Population Pyknosed Nuclei (%): 1%
  Population Tubulin-Different-Phenotype (%): 8%
  Total Cell Count: 69
[3]
  Population Apoptotic (%): 64%
  Population Fragmented Nuclei (%): 31%
  Population Healthy Nuclei (%): 50%
  Population Hoechst High Intensity Objects (%): 9%
  Population Mitochondria Different-Phenotype (%): 37%
  Population Mitotic Cells (%): 36%
  Population Normal (%): 90%
  Population Pyknosed Nuclei (%): 18%
  Population Tubulin-Different-Phenotype (%): 68%
  Total Cell Count: 148
[4]
  Population Apoptotic (%): 80%
  Population Fragmented Nuclei (%): 8%
  Population Healthy Nuclei (%): 78%
  Population Hoechst High Intensity Objects (%): 6%
  Population Membrane Permeable-Phenotype (%): 10%
  Population Mitochondria Different-Phenotype (%): 89%
  Population Mitotic Cells (%): 20%
  Population Normal (%): 93%
  Population Pyknosed Nuclei (%): 13%
  Population Tubulin-Different-Phenotype (%): 49%
  Total Cell Count: 78
[5]
  Population Apoptotic (%): 53%
  Population Fragmented Nuclei (%): 24%
  Population Healthy Nuclei (%): 58%
  Population Hoechst High Intensity Objects (%): 13%
  Population Membrane Permeable-Phenotype (%): 26%
  Population Mitochondria Different-Phenotype (%): 4%
  Population Mitotic Cells (%): 46%
  Population Normal (%): 86%
  Population Pyknosed Nuclei (%): 17%
  Population Tubulin-Different-Phenotype (%): 58%
  Total Cell Count: 99
[6]
  Population Apoptotic (%): 20%
  Population Fragmented Nuclei (%): 3%
  Population Healthy Nuclei (%): 90%
  Population Hoechst High Intensity Objects (%): 2%
  Population Membrane Permeable-Phenotype (%): 4%
  Population Mitotic Cells (%): 80%
  Population Normal (%): 97%
  Population Pyknosed Nuclei (%): 6%
  Population Tubulin-Different-Phenotype (%): 8%
  Total Cell Count: 82
[7]
  Population Apoptotic (%): 38%
  Population Fragmented Nuclei (%): 38%
  Population Healthy Nuclei (%): 45%
  Population Hoechst High Intensity Objects (%): 17%
  Population Membrane Permeable-Phenotype (%): 15%
  Population Mitochondria Different-Phenotype (%): 40%
  Population Mitotic Cells (%): 61%
  Population Normal (%): 82%
  Population Pyknosed Nuclei (%): 15%
  Population Tubulin-Different-Phenotype (%): 60%
  Total Cell Count: 160
[8]
  Population Apoptotic (%): 80%
  Population Fragmented Nuclei (%): 16%
  Population Healthy Nuclei (%): 64%
  Population Hoechst High Intensity Objects (%): 3%
  Population Membrane Permeable-Phenotype (%): 6%
  Population Mitochondria Different-Phenotype (%): 78%
  Population Mitotic Cells (%): 20%
  Population Normal (%): 96%
  Population Pyknosed Nuclei (%): 19%
  Population Tubulin-Different-Phenotype (%): 25%
  Total Cell Count: 107
[9]
  Population Apoptotic (%): 28%
  Population Fragmented Nuclei (%): 34%
  Population Healthy Nuclei (%): 52%
  Population Hoechst High Intensity Objects (%): 13%
  Population Membrane Permeable-Phenotype (%): 22%
  Population Mitochondria Different-Phenotype (%): 1%
  Population Mitotic Cells (%): 71%
  Population Normal (%): 86%
  Population Pyknosed Nuclei (%): 12%
  Population Tubulin-Different-Phenotype (%): 45%
  Total Cell Count: 126
[10]
  Population Apoptotic (%): 0%
  Population Healthy Nuclei (%): 64%
  Population Hoechst High Intensity Objects (%): 11%
  Population Membrane Permeable-Phenotype (%): 9%
  Population Mitochondria Different-Phenotype (%): 6%
  Population Mitotic Cells (%): 100%
  Population Normal (%): 88%
  Population Pyknosed Nuclei (%): 0%
  Population Tubulin-Different-Phenotype (%): 47%
  Total Cell Count: 127
[11]
  Population Apoptotic (%): 80%
  Population Fragmented Nuclei (%): 47%
  Population Healthy Nuclei (%): 45%
  Population Hoechst High Intensity Objects (%): 25%
  Population Membrane Permeable-Phenotype (%): 9%
  Population Mitochondria Different-Phenotype (%): 27%
  Population Mitotic Cells (%): 20%
  Population Normal (%): 74%
  Population Pyknosed Nuclei (%): 7%
  Population Tubulin-Different-Phenotype (%): 78%
  Total Cell Count: 191
[12]
  Population Apoptotic (%): 100%
  Population Fragmented Nuclei (%): 64%
  Population Healthy Nuclei (%): 35%
  Population Hoechst High Intensity Objects (%): 16%
  Population Membrane Permeable-Phenotype (%): 11%
  Population Mitochondria Different-Phenotype (%): 18%
  Population Mitotic Cells (%): 0%
  Population Normal (%): 83%
  Population Pyknosed Nuclei (%): 0%
  Population Tubulin-Different-Phenotype (%): 79%
  Total Cell Count: 259
